For 1 protein, Km results are on record in ChEMBL document CHEMBL1135890, “Structure-activity relationships of 2'-fluoro-2',3'-unsaturated D-nucleosides as anti-HIV-1 agents” (J Med Chem, 2002).

Substrate in data set [1]: Nc1ncnc2c1ncn2[C@@H]1O[C@H](CO)C=C1F
Nature of the data set: (§1) Michaelis constant was determined against mammalian Adenosine deaminase. In short, it runs like this:
(§2)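 Calf intestinal mucosa adenosine deaminase (EC 3.5.4.4), 0.15–0.24 unit depending on substrate. Substrate 15–200 μM in phosphate buffer pH 7.4 at 25 °C. Deamination followed by UV absorbance at 265 nm. Each reaction medium was checked by TLC or UV to confirm the deaminated substrate was the sole product.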

Substrate in data set [2]: Nc1ncnc2c1ncn2C1OC(CO)C=C1O
Described as §1. In short, it runs like this: as §2

Substrate in data set [3]: Nc1ncnc2c1ncn2[C@@H]1O[C@H](CO)[C@@H](O)[C@H]1O
The data set is described as §1. In short, it runs like this: as §2

B1: Adenosine deaminase (Homo sapiens), P00813 (protein)
chain: MAQTPAFDKPKVELHVHLDGSIKPETILYYGRRRGIALPANTAEGLLNVIGMDKPLTLPDFLAKFDYYMPAIAGCREAIKRIAYEFVEMKAKEGVVYVEVRYSPHLLANSKVEPIPWNQAEGDLTPDEVVALVGQGLQEGERDFGVKARSILCCMRHQPNWSPKVVELCKKYQQQTVVAIDLAGDETIPGSSLLPGHVQAYQEAVKSGIHRTVHAGEVGSAEVVKEAVDILKTERLGHGYHTLEDQALYNRLRQENMHFEICPWSSYLTGAWKPDTEHAVIRLKNDQANYSLNTDDPLIFKSTLDTDYQMTKRDMGFTEEEFKRLNINAAKSSFLPEDEKRELLDLLYKAYGMPPSASAGQNL
As for B1, the Km (commonly the substrate concentration at which the rate is half of its maximum) worked out at 23 µM in data set [1], 30 µM in data set [2] and 5 µM in data set [3].
